Data reported in ChEMBL document CHEMBL4689842, “EUbOPEN Chemogenomics Library wave 1” (2021).
Where “and” joins values, the source holds several entries; their conditions need not be identical. Equal entries are not always repeated.

Test system: U2OS
Assay: Multiplex assay against U2OS
Assay type: toxicity, cell-based
Conditions: human, 10 µM, compound concentration 10 uM
Procedure, shortened: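 Hoechst33342, BioTracker Green Microtubule Cytoskeleton Dye, MitoTracker Red and Annexin V Alexa Fluor 680 were added to live cells at seeding, and imaging on a CQ1 microscope at 37°C and 5% CO2 followed compound addition. Gating by CellPathfinder machine learning separated cells into Hoechst high-intensity objects or normal cells, then normal cells into healthy, pyknosed or fragmented nuclei, then pyknosed cells into mitotic or apoptotic. Per cents of healthy-nucleus cells are reported for the tubulin, mitochondrial-mass and membrane-permeability phenotypes.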

CN1CCN(C(=O)C(C)(C)c2ccc(C(=O)Nc3cn4cc(-c5ccncc5)ccc4n3)cc2)CC1 [T3-CLK]
Population Apoptotic (%) (12 h, replicate 1): 37% and 22% | Population Healthy Nuclei (%) (12 h, replicate 1): 90% and 71% and 89% | Population Hoechst High Intensity Objects (%) (12 h, replicate 1): 5% | Population Mitotic Cells (%) (12 h, replicate 1): 62% and 77% | Population Normal (%) (12 h, replicate 1): 94% | Population Pyknosed Nuclei (%) (12 h, replicate 1): 10% and 7% | Total Cell Count (12 h, replicate 1): 128 and 143 and 333 | Population Healthy Nuclei (%) (12 h, replicate 2): 88% and 70% and 87% | Population Hoechst High Intensity Objects (%) (12 h, replicate 2): 6% and 7% and 9% | Population Membrane Permeable-Phenotype (%) (12 h, replicate 2): 62% and 21% and 25% | Population Mitotic Cells (%) (12 h, replicate 2): 50% and 100% and 66% | Population Normal (%) (12 h, replicate 2): 93% and 92% and 90% | Population Pyknosed Nuclei (%) (12 h, replicate 2): 5% and 11% and 3% | Population Apoptotic (%) (24 h, replicate 1): 36% and 62% and 33% | Population Fragmented Nuclei (%) (24 h, replicate 1): 11% and 21% and 8% | Population Healthy Nuclei (%) (24 h, replicate 1): 81% and 64% and 77% | Population Hoechst High Intensity Objects (%) (24 h, replicate 1): 5% and 10% and 6% | Population Membrane Permeable-Phenotype (%) (24 h, replicate 1): 52% and 26% and 34% | Population Mitotic Cells (%) (24 h, replicate 1): 63% and 37% and 66% | Population Normal (%) (24 h, replicate 1): 94% and 90% and 93% | Population Pyknosed Nuclei (%) (24 h, replicate 1): 6% and 13% and 14% | Total Cell Count (24 h, replicate 1): 137 and 141 and 262 | Population Apoptotic (%) (24 h, replicate 2): 50% and 22% | Population Fragmented Nuclei (%) (24 h, replicate 2): 29% and 22% and 15% | Population Healthy Nuclei (%) (24 h, replicate 2): 58% and 66% and 70% | Population Hoechst High Intensity Objects (%) (24 h, replicate 2): 12% and 9% | Population Membrane Permeable-Phenotype (%) (24 h, replicate 2): 17% and 19% | Population Mitotic Cells (%) (24 h, replicate 2): 50% and 77% | Population Normal (%) (24 h, replicate 2): 87% | Population Pyknosed Nuclei (%) (24 h, replicate 2): 11% | Population Apoptotic (%) (48 h, replicate 1): 73% | Population Fragmented Nuclei (%) (48 h, replicate 1): 34% | Population Healthy Nuclei (%) (48 h, replicate 1): 15% | Population Hoechst High Intensity Objects (%) (48 h, replicate 1): 16% | Population Membrane Permeable-Phenotype (%) (48 h, replicate 1): 56% | Population Mitochondria Different-Phenotype (%) (48 h, replicate 1): 87% | Population Mitotic Cells (%) (48 h, replicate 1): 26% | Population Normal (%) (48 h, replicate 1): 83% | Population Pyknosed Nuclei (%) (48 h, replicate 1): 50% | Population Tubulin-Different-Phenotype (%) (48 h, replicate 1): 100% | Total Cell Count (48 h, replicate 1): 145 | Population Apoptotic (%) (48 h, replicate 2): 61% | Population Fragmented Nuclei (%) (48 h, replicate 2): 28% | Population Healthy Nuclei (%) (48 h, replicate 2): 36% | Population Hoechst High Intensity Objects (%) (48 h, replicate 2): 23% | Population Membrane Permeable-Phenotype (%) (48 h, replicate 2): 63% | Population Mitochondria Different-Phenotype (%) (48 h, replicate 2): 81% | Population Mitotic Cells (%) (48 h, replicate 2): 38% | Population Normal (%) (48 h, replicate 2): 76% | Population Pyknosed Nuclei (%) (48 h, replicate 2): 35% | Population Tubulin-Different-Phenotype (%) (48 h, replicate 2): 90% | Total Cell Count (48 h, replicate 2): 57
